From ChEMBL document CHEMBL3120060, “Synthesis, in vitro anticancer evaluation and in silico studies of novel imidazo[2,1-b]thiazole derivatives bearing pyrazole moieties” (2014)

Key:
Type in all cases: functional
SNB-19 = assay: Cytotoxicity against human SNB19 cells assessed as cell growth at 10 uM after 48 hrs by SRB assay; settings: SNB-19, 48 h, read-out: Activity
Procedure, shortened: (§1)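 NCI-60 single-dose screen. Cell lines grown in RPMI 1640 with 5% FBS and 2 mM L-glutamine, plated at 5000–40,000 cells/well according to doubling time, then preincubated 24 h at 37 °C in 5% CO2. Compounds dissolved in DMSO, tested at 10^-5 M for 48 h. Adherent cells fixed with cold TCA (10% final) and stained with 0.4% SRB in 1% acetic acid. Growth expressed as percent of untreated control.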

SF-268 = assay: Cytotoxicity against human SF268 cells assessed as cell growth at 10 uM after 48 hrs by SRB assay; settings: SF-268, 48 h, read-out: Activity; procedure, shortened: as §1
SW-620 = assay: Cytotoxicity against human SW620 cells assessed as cell growth at 10 uM after 48 hrs by SRB assay; settings: SW-620, 48 h, read-out: Activity
Procedure, shortened: (§2)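 NCI-60 single-dose screen at 10^-5 M. Adherent lines are grown in RPMI 1640 with 5% FBS and 2 mM L-glutamine, seeded at 5000–40,000 cells/well by doubling time, and preincubated 24 h at 37 °C in 5% CO2. Drug is added from DMSO stock diluted in medium, then 48 h. Cells are fixed in cold TCA (final 10%) for 60 min and stained with 0.4% SRB in 1% acetic acid. Growth is expressed as % of untreated control using time-zero plates.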

HCT-116 = assay: Cytotoxicity against human HCT116 cells assessed as cell growth at 10 uM after 48 hrs by SRB assay; settings: HCT-116, 48 h, read-out: Activity; procedure, shortened: as §1
HCC 2998 = assay: Cytotoxicity against human HCC2998 cells assessed as cell growth at 10 uM after 48 hrs by SRB assay; settings: HCC 2998, 48 h, read-out: Activity; procedure, shortened: as §1
NCI-H322M = assay: Cytotoxicity against human NCI-H322M cells assessed as cell growth at 10 uM after 48 hrs by SRB assay; settings: read-out: Activity; procedure, shortened: as §1
NCI-H226 = assay: Cytotoxicity against human NCI-H226 cells assessed as cell growth at 10 uM after 48 hrs by SRB assay; settings: NCI-H226, 48 h, read-out: Activity; procedure, shortened: as §1
SR = assay: Cytotoxicity against human SR cells assessed as cell growth at 10 uM after 48 hrs by SRB assay; settings: read-out: Activity
Procedure, shortened: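 Leukemia line, NCI-60 single-dose screen at 10^-5 M. Cells are grown in RPMI 1640 with 5% FBS and 2 mM L-glutamine, plated by doubling time, and preincubated 24 h at 37 °C with 5% CO2. After 48 h drug exposure, settled cells are fixed with 80% TCA (final 16%) and stained with SRB. Percent growth is calculated against untreated control and time-zero plates.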

RPMI-8226 = assay: Cytotoxicity against human RPMI8226 cells assessed as cell growth at 10 uM after 48 hrs by SRB assay; settings: RPMI-8226, 48 h, read-out: Activity; procedure, shortened: as §1
K562 = assay: Cytotoxicity against human K562 cells assessed as cell growth at 10 uM after 48 hrs by SRB assay; settings: K562, 48 h, read-out: Activity; procedure, shortened: as §1
HL-60(TB) = assay: Cytotoxicity against human HL-60(TB) cells assessed as cell growth at 10 uM after 48 hrs by SRB assay; settings: HL-60, 48 h, read-out: Activity
Procedure, shortened: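 NCI-60 single-dose screen: cells grown in RPMI 1640 with 5% FBS and 2 mM L-glutamine, plated at 5000–40,000 cells/well, preincubated 24 h at 37 °C, 5% CO2. Compound dissolved in DMSO, tested at 10^-5 M for 48 h. Cells TCA-fixed, sulforhodamine B stained. Growth expressed as percent of untreated control, referenced to time-zero plates.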

MDA-MB-468 = assay: Cytotoxicity against human MDA-MB-468 cells assessed as cell growth at 10 uM after 48 hrs by SRB assay; settings: MDA-MB-468, 48 h, read-out: Activity; procedure, shortened: as §1
BT-549 = assay: Cytotoxicity against human BT549 cells assessed as cell growth at 10 uM after 48 hrs by SRB assay; settings: BT-549, 48 h, read-out: Activity; procedure, shortened: as §1
[1] = Cytotoxicity against human Hs578T cells assessed as cell growth at 10 uM after 48 hrs by SRB assay; settings: Hs-578T, read-out: Activity; procedure, shortened: as §1
PC-3 = assay: Cytotoxicity against human PC3 cells assessed as cell growth at 10 uM after 48 hrs by SRB assay; settings: PC-3, 48 h, read-out: Activity; procedure, shortened: as §1
TK-10 = assay: Cytotoxicity against human TK10 cells assessed as cell growth at 10 uM after 48 hrs by SRB assay; settings: TK-10, 48 h, read-out: Activity; procedure, shortened: as §2
ACHN = assay: Cytotoxicity against human ACHN cells assessed as cell growth at 10 uM after 48 hrs by SRB assay; settings: read-out: Activity; procedure, shortened: as §1
OVCAR-8 = assay: Cytotoxicity against human OVCAR8 cells assessed as cell growth at 10 uM after 48 hrs by SRB assay; settings: OVCAR-8, 48 h, read-out: Activity; procedure, shortened: as §1
OVCAR-3 = assay: Cytotoxicity against human OVCAR3 cells assessed as cell growth at 10 uM after 48 hrs by SRB assay; settings: OVCAR-3, 48 h, read-out: Activity; procedure, shortened: as §1
UACC-62 = assay: Cytotoxicity against human UACC62 cells assessed as cell growth at 10 uM after 48 hrs by SRB assay; settings: UACC-62, 48 h, read-out: Activity; procedure, shortened: as §2
[2] = Cytotoxicity against human UACC257 cells assessed as cell growth at 10 uM after 48 hrs by SRB assay; settings: UACC-257, 48 h, read-out: Activity; procedure, shortened: as §2
SK-MEL-28 = assay: Cytotoxicity against human SK-MEL-28 cells assessed as cell growth at 10 uM after 48 hrs by SRB assay; settings: SK-MEL-28, 48 h, read-out: Activity; procedure, shortened: as §1
SK-MEL-2 = assay: Cytotoxicity against human SK-MEL-2 cells assessed as cell growth at 10 uM after 48 hrs by SRB assay; settings: SK-MEL-2, 48 h, read-out: Activity; procedure, shortened: as §1
M14 = assay: Cytotoxicity against human M14 cells assessed as cell growth at 10 uM after 48 hrs by SRB assay; settings: M14, 48 h, read-out: Activity; procedure, shortened: as §1
Malme-3M = assay: Cytotoxicity against human MALME-3M cells assessed as cell growth at 10 uM after 48 hrs by SRB assay; settings: read-out: Activity; procedure, shortened: as §1
U-251 = assay: Cytotoxicity against human U251 cells assessed as cell growth at 10 uM after 48 hrs by SRB assay; settings: U-251, 48 h, read-out: Activity; procedure, shortened: as §2

| SMILES | growth at 10 µM (SNB-19) | growth at 10 µM (SF-268) | growth at 10 µM (SW-620) | growth at 10 µM (HCT-116) | growth at 10 µM (HCC 2998) | growth at 10 µM (NCI-H322M) | growth at 10 µM (NCI-H226) | growth at 10 µM (SR) | growth at 10 µM (RPMI-8226) | growth at 10 µM (K562) | growth at 10 µM (HL-60(TB)) | growth at 10 µM (MDA-MB-468) | growth at 10 µM (BT-549) | growth at 10 µM [1] | growth at 10 µM (PC-3) | growth at 10 µM (TK-10) | growth at 10 µM (ACHN) | growth at 10 µM (OVCAR-8) | growth at 10 µM (OVCAR-3) | growth at 10 µM (UACC-62) | other results |
| --- | --- | --- | --- | --- | --- | --- | --- | --- | --- | --- | --- | --- | --- | --- | --- | --- | --- | --- | --- | --- | --- |
| Cc1cc(C)n(-c2cn3c(-c4ccccc4)csc3n2)n1 | 96.5% | 98.4% | 102% | 101% | 105% | 91.1% | 88.3% | 80.9% | 93% | 76.8% | 105% | 102% | 95.3% | 106% | 88.7% | 124% | 83.8% | 95.9% | 101% | 89.4% | growth at 10 µM [2]: 105%; growth at 10 µM (SK-MEL-28): 102%; growth at 10 µM (SK-MEL-2): 97.6%; growth at 10 µM (M14): 95.4%; growth at 10 µM (Malme-3M): 94.1%; growth at 10 µM (U-251): 94.7% |
| Cc1cc(C)n(-c2cn3c(-c4ccc(Cl)cc4)csc3n2)n1 | 92.8% | 102% | 100% | 89.8% | 102% | 91% | 81.5% | 65.8% | 68.2% | 83.1% | 90.2% | 88.5% | 113% | 94.3% | 79.1% | 128% | 91% | 91.5% | 107% | 86.9% | growth at 10 µM [2]: 104%; growth at 10 µM (SK-MEL-28): 97.9%; growth at 10 µM (SK-MEL-2): 113%; growth at 10 µM (M14): 101%; growth at 10 µM (Malme-3M): 93.1%; growth at 10 µM (U-251): 87.8% |
| CC1=NN(c2cn3c(-c4ccc(Cl)cc4)csc3n2)C(=O)C1 | 88% | 96.3% | 99.3% | 97.1% | 100% | 99.8% | 95.4% | 73.3% | 75.9% | 71.4% | 92.5% | 97.9% | 101% | 101% | 79.4% | 98.8% | 89.1% | 94.2% | 106% | 81.9% | growth at 10 µM [2]: 94.9%; growth at 10 µM (SK-MEL-28): 96.3%; growth at 10 µM (SK-MEL-2): 104%; growth at 10 µM (M14): 96.2%; growth at 10 µM (Malme-3M): 102%; growth at 10 µM (U-251): 91.7% |
| CC1=NN(c2cn3c(-c4ccc(C)cc4)csc3n2)C(=O)C1 | 100% | 111% | 105% | 94.4% | 103% | 105% | 89.7% | 73.3% | 93.6% | 80.5% | 110% | 102% | 111% | 109% | 75.3% | 135% | 96.9% | 102% | 110% | 74.1% | growth at 10 µM [2]: 100%; growth at 10 µM (SK-MEL-28): 98.5%; growth at 10 µM (SK-MEL-2): 114%; growth at 10 µM (M14): 99.2%; growth at 10 µM (Malme-3M): 107%; growth at 10 µM (U-251): 94.1% |
